{"source": "ChEMBL document CHEMBL1149096", "about": "(J Med Chem, 2004)", "key": {"Mus musculus [1]": {"tested_on": "Mus musculus", "assay": "Analgesic activity was calculated at time of peak drug effect when administered (icv) in mouse warm-water tail withdrawal assay", "type": "functional", "summary_of_the_method": "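Male ICR mice dosed icv (5 µL; water or 100% DMSO) under light ether anaesthesia. 55 °C warm-water tail withdrawal read at 10-180 min, cutoff 10 s. %MPE = 100 × (test − control)/(cutoff − control). A50 and 95% CI taken at peak effect by linear regression.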"}, "Cavia porcellus": {"organism": "Cavia porcellus", "assay": "Selectivity given as ratio of kappa receptor to delta receptor"}, "[2]": {"target": "Delta-type opioid receptor (Mus musculus) (UniProt P32300)", "sequence (P32300 whole entry)": "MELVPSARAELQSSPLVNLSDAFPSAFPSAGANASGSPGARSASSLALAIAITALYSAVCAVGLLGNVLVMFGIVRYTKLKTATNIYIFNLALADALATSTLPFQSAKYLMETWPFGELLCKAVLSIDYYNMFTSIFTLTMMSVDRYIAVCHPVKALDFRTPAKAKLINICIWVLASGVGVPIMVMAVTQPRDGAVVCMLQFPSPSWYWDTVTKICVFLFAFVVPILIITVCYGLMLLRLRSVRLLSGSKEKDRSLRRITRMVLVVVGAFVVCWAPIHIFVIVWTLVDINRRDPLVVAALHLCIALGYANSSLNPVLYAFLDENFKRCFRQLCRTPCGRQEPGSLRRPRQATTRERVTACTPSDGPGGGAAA", "assay": "Agonist activity by the max response towards opioid receptor delta 1 induced contractions in mouse vas deferens (MVD) smooth muscle contraction assays", "type": "functional, tissue-based", "summary_of_the_method": "(§1)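 Electrically stimulated MVD (male ICR mice, 25-40 g) and GPI longitudinal muscle myenteric plexus strips (male Hartley guinea pigs, 250-500 g). Baths held 37 °C oxygenated Krebs bicarbonate (Mg-free for MVD), tension 1 g GPI / 0.5 g MVD. Stimulation 0.1 Hz, 0.4 ms pulses (2 ms MVD), supramaximal voltage. […] IC50 from two to four tissues by nonlinear least squares.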"}, "[3]": {"target": "T1, Kappa-type opioid receptor (Cavia porcellus, UniProt P41144)", "T1 sequence (P41144 whole entry)": "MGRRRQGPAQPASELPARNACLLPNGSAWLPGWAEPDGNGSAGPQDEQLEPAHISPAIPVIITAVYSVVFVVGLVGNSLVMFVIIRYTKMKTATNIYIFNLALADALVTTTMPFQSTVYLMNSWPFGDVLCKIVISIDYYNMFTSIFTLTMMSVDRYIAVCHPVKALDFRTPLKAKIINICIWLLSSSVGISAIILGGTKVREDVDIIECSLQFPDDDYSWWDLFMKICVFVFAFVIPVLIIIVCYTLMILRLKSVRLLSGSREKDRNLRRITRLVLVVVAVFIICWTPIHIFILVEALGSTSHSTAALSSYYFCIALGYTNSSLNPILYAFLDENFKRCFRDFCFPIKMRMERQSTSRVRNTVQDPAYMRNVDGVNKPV", "assay": "Agonistic activity towards Opioid receptor kappa 1 was determined in [35S]GTP-gamma-S, binding assay in guinea pig caudate; g = not active as an agonist", "type": "functional", "summary_of_the_method": "(§2)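 Guinea pig caudate membranes (10-20 µg protein) incubated 3 h at 22 °C in Tris-HCl pH 7.4 containing 100 mM NaCl, 10 mM MgCl2, 1 mM EDTA, 100 µM GDP and 0.05-0.1 nM [35S]GTP-γ-S, then filtered and counted. Nonspecific binding defined with 10 µM GTP-γ-S. Site isolation used CTAP, nor-BNI, NTI or TIPP. […] Three experiments pooled; logistic fit.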"}, "Mus musculus [4]": {"organism": "Mus musculus", "assay": "Antinociceptive effect was determined by the ability to exhibit 80% reduction of naloxone induced sensitivity; Yes", "type": "functional, organism-based"}, "[5]": {"target": "Opioid receptors; mu & delta (Rattus norvegicus) (UniProt P33533+P33535)", "sequence (P33533 whole entry, looked up)": "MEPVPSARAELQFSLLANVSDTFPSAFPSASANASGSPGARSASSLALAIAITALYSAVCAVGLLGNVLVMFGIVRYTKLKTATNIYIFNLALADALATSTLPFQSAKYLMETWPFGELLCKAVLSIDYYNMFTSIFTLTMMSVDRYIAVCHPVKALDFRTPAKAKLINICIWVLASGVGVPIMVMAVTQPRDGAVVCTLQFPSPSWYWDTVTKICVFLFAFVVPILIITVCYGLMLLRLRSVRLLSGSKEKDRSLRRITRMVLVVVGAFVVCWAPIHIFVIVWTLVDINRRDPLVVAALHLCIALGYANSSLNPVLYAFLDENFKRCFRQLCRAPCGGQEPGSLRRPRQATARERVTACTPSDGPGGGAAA", "sequence (P33535 whole entry, looked up)": "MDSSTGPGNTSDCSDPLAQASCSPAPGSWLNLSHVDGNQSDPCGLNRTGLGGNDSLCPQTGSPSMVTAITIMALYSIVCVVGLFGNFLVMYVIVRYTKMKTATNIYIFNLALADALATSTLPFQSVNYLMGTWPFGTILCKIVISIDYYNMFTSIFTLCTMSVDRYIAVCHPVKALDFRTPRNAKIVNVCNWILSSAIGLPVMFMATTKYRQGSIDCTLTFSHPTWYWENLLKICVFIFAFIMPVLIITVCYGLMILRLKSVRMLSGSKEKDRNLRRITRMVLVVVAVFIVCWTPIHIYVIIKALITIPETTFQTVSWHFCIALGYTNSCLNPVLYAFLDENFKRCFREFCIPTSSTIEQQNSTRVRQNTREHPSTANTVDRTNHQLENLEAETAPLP", "assay": "Selectivity given as ratio of mu receptor to delta receptor", "type": "protein assay"}, "[6]": {"target": "T1, Kappa-type opioid receptor", "assay": "Apparent binding affinity of compound was determined by antagonism towards Opioid receptor kappa 1 in [35S]GTP-gamma-S, binding assay in guinea pig caudate", "type": "functional"}, "Mu-type opioid receptor [7]": {"target": "T2, Mu-type opioid receptor (Cavia porcellus, UniProt P97266)", "T2 sequence (P97266 whole entry)": "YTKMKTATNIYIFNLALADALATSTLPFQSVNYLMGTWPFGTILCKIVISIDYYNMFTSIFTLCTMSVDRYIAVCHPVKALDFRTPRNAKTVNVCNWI", "assay": "Inhibitory concentration for inhibition of Opioid receptor mu 1 induced contractions in guinea pig ileum (GPI) smooth muscle assays", "type": "functional, tissue-based", "summary_of_the_method": "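Electrically stimulated MVD (male ICR mice, 25-40 g) and GPI longitudinal muscle myenteric plexus strips (male Hartley guinea pigs, 250-500 g). Baths held 37 °C oxygenated Krebs bicarbonate (Mg-free for MVD), tension 1 g GPI / 0.5 g MVD. Stimulation 0.1 Hz, 0.4 ms pulses (2 ms MVD), supramaximal voltage. IC50 from two to four tissues by nonlinear least squares.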"}, "Mu-type opioid receptor [8]": {"target": "T2, Mu-type opioid receptor", "assay": "Agonistic activity towards Opioid receptor mu 1 was determined in [35S]GTP-gamma-S, binding assay in guinea pig caudate", "type": "functional", "conditions": "read-out: EC50", "summary_of_the_method": "as §2"}, "Mu-type opioid receptor [9]": {"target": "T2, Mu-type opioid receptor", "assay": "Apparent binding affinity of compound was determined by antagonism towards Opioid receptor mu 1 in [35S]GTP-gamma-S, binding assay in guinea pig caudate", "type": "functional"}, "[10]": {"target": "T1, Kappa-type opioid receptor", "assay": "Binding affinity at Opioid receptor kappa 1 by displacement of [3H]U-69593 in guinea pig brain membranes", "type": "cell membranes, Membrane"}, "[11]": {"target": "Mu-type opioid receptor (Cavia porcellus) (UniProt P97266)", "sequence (P97266 whole entry)": "as above", "conditions": "Ileum"}, "[12]": {"target": "Delta-type opioid receptor (Mus musculus) (UniProt P32300)", "assay": "Agonist activity by the maximum response towards opioid receptor delta 1 induced contractions in mouse vas deferens (MVD) smooth muscle contraction assays", "type": "functional, tissue-based", "summary_of_the_method": "as §1"}, "[13]": {"target": "Delta-type opioid receptor (Mus musculus) (UniProt P32300)", "conditions": "Vas deferens"}, "Mu-type opioid receptor [14]": {"target": "T3, Mu-type opioid receptor (Rattus norvegicus, UniProt P33535)", "T3 sequence (P33535 whole entry)": "as the sequence (P33535 whole entry, looked up) above", "assay": "Binding affinity at Opioid receptor mu 1 by displacement of [3H]DAMGO in rat brain membrane", "type": "cell membranes"}, "[15]": {"target": "Delta-type opioid receptor (Rattus norvegicus, UniProt P33533)", "sequence (P33533 whole entry)": "as the sequence (P33533 whole entry, looked up) above", "assay": "Binding affinity at opioid receptor delta 1 by displacement of [3H]DADLE in rat brain membrane", "type": "cell membranes"}, "Mu-type opioid receptor [16]": {"target": "T3, Mu-type opioid receptor", "assay": "Binding affinity at Opioid receptor mu 1 by displacement of [3H]DAMGO at 1.4 to 3.0 nM in rat brain membrane", "type": "cell membranes", "summary_of_the_method": "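Rat brain membranes freshly homogenised in ice-cold 10 mM Tris-HCl pH 7.0, centrifuged twice at 30000g, then resuspended in 50 mM Tris-HCl pH 7.4. […] Nonspecific binding was defined with 20 µM levallorphan. Two experiments were pooled and fitted by logistic regression, with Ki = IC50/(1+[L]/Kd).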"}, "Mu-type opioid receptor [17]": {"target": "T2, Mu-type opioid receptor", "assay": "Agonistic activity towards Opioid receptor mu 1 was determined in [35S]GTP-gamma-S, binding assay in guinea pig caudate; g = not active as an agonist", "type": "functional", "summary_of_the_method": "as §2"}, "[18]": {"target": "Mu-type opioid receptor (Cavia porcellus) (UniProt P97266)", "conditions": "Ileum, filed as agonist"}, "[19]": {"target": "T1, Kappa-type opioid receptor", "assay": "Agonistic activity towards Opioid receptor kappa 1 was determined in [35S]GTP-gamma-S, binding assay in guinea pig caudate", "type": "functional", "summary_of_the_method": "as §2"}, "Mus musculus [20]": {"organism": "Mus musculus", "assay": "Antinociceptive effect was determined at 100 nM in mouse", "type": "functional"}, "[21]": {"target": "Mu-type opioid receptor (Cavia porcellus) (UniProt P97266)", "conditions": "Ileum, filed as agonist", "remark": "listed apart in the source"}}, "note": "Active and inactive are the calls of the source.", "data": [{"compound": "CN1CC[C@]23c4c5ccc(O)c4O[C@H]2c2ncccc2C[C@@]3(O)[C@H]1C5", "values": [{"measurement": "A50", "setting": "Mus musculus [1]", "value": 67.1, "unit": "nM"}, {"measurement": "Ratio", "setting": "Cavia porcellus", "value": 15}, {"measurement": "Response", "setting": "[2]", "value": 49, "unit": "%"}, {"measurement": "EC50", "setting": "[3]", "value": "Not Active"}, {"measurement": "Activity", "setting": "Mus musculus [4]", "value": "Active"}, {"measurement": "Ratio", "setting": "[5]", "value": 0.4}, {"measurement": "Ki", "setting": "[6]", "value": "> 1000", "unit": "nM"}, {"measurement": "IC50", "setting": "Mu-type opioid receptor [7]", "value": 523, "unit": "nM"}, {"measurement": "EC50", "setting": "Mu-type opioid receptor [8]", "value": 3000, "unit": "nM"}, {"measurement": "Ki", "setting": "Mu-type opioid receptor [9]", "value": "> 1000", "unit": "nM"}]}, {"compound": "COc1ccc2c3c1O[C@H]1c4ncc(-c5ccc(Cl)cc5)cc4C[C@@]4(O)[C@@H](C2)N(C)CC[C@]314", "values": [{"measurement": "Ki", "setting": "[10]", "value": "> 7100", "unit": "nM"}]}, {"compound": "Oc1ccc2c3c1O[C@H]1c4ncc(-c5ccccc5)cc4C[C@@]4(O)[C@@H](C2)N(CC2CC2)CC[C@]314", "values": [{"measurement": "Ke", "setting": "[11]", "value": 43, "unit": "nM"}, {"measurement": "Response", "setting": "[12]", "value": 4.7, "unit": "%"}, {"measurement": "Ratio", "setting": "Cavia porcellus", "value": 20}, {"measurement": "Ke", "setting": "[13]", "value": 3.7, "unit": "nM"}, {"measurement": "Ratio", "setting": "[5]", "value": 16}]}, {"compound": "C=CCN1C[C@H](C)N([C@H](c2ccc(C(=O)N(CC)CC)cc2)c2cccc(OC)c2)C[C@H]1C", "note": "[SNC-80]", "values": [{"measurement": "Ki", "setting": "[10]", "value": 8760, "unit": "nM"}, {"measurement": "Ki", "setting": "Mu-type opioid receptor [14]", "value": 8070, "unit": "nM"}]}, {"compound": "Oc1ccc2c3c1O[C@H]1c4ncccc4C[C@@]4(O)[C@@H](C2)N(CC2CC2)CC[C@]314", "values": [{"measurement": "Response", "setting": "[12]", "value": 0, "unit": "%"}, {"measurement": "Ratio", "setting": "Cavia porcellus", "value": 11}, {"measurement": "Ratio", "setting": "[5]", "value": 1.9}]}, {"compound": "COc1ccc2c3c1O[C@H]1c4ncc(-c5ccccc5)cc4C[C@@]4(O)[C@@H](C2)N(C)CC[C@]314", "values": [{"measurement": "Ki", "setting": "[15]", "value": 34, "unit": "nM"}, {"measurement": "Ratio", "setting": "Cavia porcellus", "value": "> 294"}, {"measurement": "Ki", "setting": "[10]", "value": "> 10000", "unit": "nM"}, {"measurement": "Ratio", "setting": "[5]", "value": 26}, {"measurement": "Ki", "setting": "Mu-type opioid receptor [16]", "value": 894, "unit": "nM"}]}, {"compound": "Oc1ccc2c3c1O[C@H]1c4ncc(-c5ccc(Cl)cc5)cc4C[C@H]4[C@@H](C2)N(CC2CC2)CC[C@]314", "values": [{"measurement": "EC50", "setting": "Mu-type opioid receptor [17]", "value": "Not Active"}, {"measurement": "Ratio", "setting": "Cavia porcellus", "value": 2.3}, {"measurement": "Response", "setting": "[2]", "value": 7.9, "unit": "%"}, {"measurement": "EC50", "setting": "[3]", "value": "Not Active"}, {"measurement": "Ke", "setting": "[13]", "value": 6, "unit": "nM"}, {"measurement": "Ratio", "setting": "[5]", "value": 24}, {"measurement": "Ke", "setting": "[18]", "value": "Agonist"}, {"measurement": "IC50", "setting": "Mu-type opioid receptor [7]", "value": 109, "unit": "nM"}, {"measurement": "Ki", "setting": "Mu-type opioid receptor [9]", "value": 9.2, "unit": "nM"}]}, {"compound": "CN1CC[C@]23c4c5ccc(O)c4O[C@H]2c2ncc(-c4ccc(Cl)cc4Cl)cc2C[C@H]3[C@H]1C5", "values": [{"measurement": "EC50", "setting": "Mu-type opioid receptor [17]; read-out: EC50", "value": 225, "unit": "nM"}, {"measurement": "Ratio", "setting": "Cavia porcellus", "value": 366}, {"measurement": "Response", "setting": "[2]", "value": 28.3, "unit": "%"}, {"measurement": "EC50", "setting": "[19]", "value": "Not Active"}, {"measurement": "Ke", "setting": "[13]", "value": 5.02, "unit": "nM"}, {"measurement": "Ratio", "setting": "[5]", "value": 88}, {"measurement": "Ke", "setting": "[18]", "value": "Agonist"}, {"measurement": "IC50", "setting": "Mu-type opioid receptor [7]", "value": 724, "unit": "nM"}, {"measurement": "Activity", "setting": "Mus musculus [20]", "value": 40, "unit": "%"}, {"measurement": "Ki", "setting": "Mu-type opioid receptor [9]", "value": "> 1000", "unit": "nM"}]}, {"compound": "CN1CC[C@]23c4c5ccc(O)c4O[C@H]2c2ncc(-c4ccc(Br)cc4)cc2C[C@H]3[C@H]1C5", "values": [{"measurement": "A50", "setting": "Mus musculus [1]", "value": 47.2, "unit": "nM"}, {"measurement": "EC50", "setting": "Mu-type opioid receptor [17]; read-out: EC50", "value": 3220, "unit": "nM"}, {"measurement": "Ke", "setting": "[21]", "value": "Agonist"}, {"measurement": "Response", "setting": "[12]", "value": 44, "unit": "%"}, {"measurement": "Ratio", "setting": "Cavia porcellus", "value": 18}, {"measurement": "EC50", "setting": "[19]", "value": "Not Active"}, {"measurement": "Ke", "setting": "[13]", "value": 20, "unit": "nM"}, {"measurement": "Activity", "setting": "Mus musculus [4]", "value": "Active"}, {"measurement": "Ratio", "setting": "[5]", "value": 40}, {"measurement": "IC50", "setting": "Mu-type opioid receptor [7]", "value": 666, "unit": "nM"}, {"measurement": "Ki", "setting": "Mu-type opioid receptor [9]", "value": "> 1000", "unit": "nM"}]}, {"compound": "Oc1ccc2c3c1O[C@H]1c4ncc(-c5ccc(Cl)cc5)cc4C[C@@]4(O)[C@@H](C2)N(CC2CC2)CC[C@]314", "values": [{"measurement": "EC50", "setting": "Mu-type opioid receptor [17]", "value": "Not Active"}, {"measurement": "Response", "setting": "[12]", "value": 21, "unit": "%"}, {"measurement": "EC50", "setting": "[3]", "value": "Not Active"}, {"measurement": "IC50", "setting": "Mu-type opioid receptor [7]", "value": 163, "unit": "nM"}, {"measurement": "Activity", "setting": "Mus musculus [20]", "value": 21, "unit": "%"}, {"measurement": "Ki", "setting": "Mu-type opioid receptor [9]", "value": 7.8, "unit": "nM"}]}]}
